Compound activity from PubChem.
In the library only some 2.3% were active in any assay of this set; here they are far more common.
TRPC4 block – TRPC4 (mouse) channel inhibition; Q9QUQ5; HEK293 TRPC4beta/mu-opioid, DAMGO-evoked Fluo4 calcium flux; stronger effect = lower value; B-score at 10 µM; hit rate 0.39% among 300,000; AID 2247;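 active means B-score over 3 SD under the library average, no early fluorescence shift, positive overall ratio signal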
Target sequence (Q9QUQ5 whole entry, looked up): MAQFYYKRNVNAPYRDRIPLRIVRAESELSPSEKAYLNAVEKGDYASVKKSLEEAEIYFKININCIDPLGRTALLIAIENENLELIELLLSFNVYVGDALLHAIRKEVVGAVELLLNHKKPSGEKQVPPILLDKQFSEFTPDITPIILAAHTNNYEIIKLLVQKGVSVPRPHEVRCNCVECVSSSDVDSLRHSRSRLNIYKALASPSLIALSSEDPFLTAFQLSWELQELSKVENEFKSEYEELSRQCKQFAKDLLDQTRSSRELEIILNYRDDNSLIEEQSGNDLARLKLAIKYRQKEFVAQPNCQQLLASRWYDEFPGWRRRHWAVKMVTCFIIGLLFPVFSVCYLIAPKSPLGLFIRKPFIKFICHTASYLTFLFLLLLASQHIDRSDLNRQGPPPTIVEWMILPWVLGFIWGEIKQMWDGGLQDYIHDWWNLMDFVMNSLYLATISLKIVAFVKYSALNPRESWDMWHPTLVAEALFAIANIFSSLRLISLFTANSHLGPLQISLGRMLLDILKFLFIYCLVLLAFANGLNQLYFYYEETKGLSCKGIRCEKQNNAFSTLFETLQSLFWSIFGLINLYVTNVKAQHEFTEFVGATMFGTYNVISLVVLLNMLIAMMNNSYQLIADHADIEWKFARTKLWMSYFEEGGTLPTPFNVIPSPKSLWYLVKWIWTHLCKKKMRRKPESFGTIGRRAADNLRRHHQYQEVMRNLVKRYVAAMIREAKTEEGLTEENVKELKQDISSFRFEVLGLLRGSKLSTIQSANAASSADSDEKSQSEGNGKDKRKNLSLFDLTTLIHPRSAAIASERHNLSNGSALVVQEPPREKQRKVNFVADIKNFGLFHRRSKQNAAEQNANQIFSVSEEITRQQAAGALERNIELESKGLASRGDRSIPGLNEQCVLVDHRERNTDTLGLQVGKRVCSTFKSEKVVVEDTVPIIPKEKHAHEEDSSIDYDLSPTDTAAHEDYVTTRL
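test system = HEK293 cells with stable TRPC4beta plus mu-opioid receptor expression | detection = Fluo4 Ca2+ flux fluorescence | read-out = integrated fluorescence ratio relative to baseline, converted to per-well B score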
TRPC4 potent – allosteric potentiators of mouse TRPC4 channel. hit rate 0.42% among 310,000. B-score at 10 µM. HEK293 TRPC4beta/mu-opioid, DAMGO EC20, Fluo-4 Ca2+ flux; stronger effect = higher value;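 active means B-score of calcium response area above 5 SD of library B-scores, with initial fluorescence ratio within 5 SD of library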;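 further: B-score of integrated fluorescence ratio over time as area under calcium response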
TRPC6 act – activates the mouse TRPC6 cation channel | Q61143 | HEK293-TRPC6 membrane potential dye fluorescence; stronger effect = higher value | B-score at 10 µM | hit rate 0.13% among 310,000;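 active means B-score of the integrated fluorescence ratio above library mean plus 3 SD, and starting fluorescence ratio within library mean plus 5 SD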;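 further: higher score means more depolarization so channel activation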
TRPC4 agonist – TRPC4 (mouse) channel activation; HEK293 TRPC4beta/mu-opioid, Fluo4 calcium fluorescence; stronger effect = higher value; B-score at 10 µM; hit rate 0.49% among 310,000;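 active means B-score above 5 SD of library B-scores, and initial fluorescence ratio not above library mean plus 5 SD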;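 further: positive B-score marks a calcium rise read as TRPC4 activation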
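System – HEK293 cells stably co-expressing mouse TRPC4beta and mu-opioid receptor · Signal – Fluo4 calcium-sensitive dye fluorescence, kinetic, 1 Hz baseline · Benchmarks – buffer (low) and maximal DAMGO (high) · Read-out – B score of integrated fluorescence ratio per well · Incubation – dye loading 45 min room temperature, 110 s kinetic read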
TRPC6 inhibitor – inhibitors of mouse TRPC6 channel; B-score at 10 µM; AID 2553; hit rate 1.1% among 310,000; HEK293-TRPC6, membrane potential dye, ACh-evoked depolarization; stronger effect = lower value;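 active means B-score under library mean minus 3 SD, initial fluorescence not abnormally high, positive integrated signal ratio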;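 further: B-score derived from integrated fluorescence ratio over the kinetic read; more negative B-score means stronger inhibition of depolarization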
TRPC4 sel inh 2 – second selectivity test of TRPC6 inhibitors: effect on mouse TRPC4 | inhibition, % at 10 µM | HEK293 TRPC4/MOR, membrane potential dye fluorescence; channel activated by saturating DAMGO dose | shares compounds with TRPC6 inhibitor | hit rate 42% among 920;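 active means compounds whose fluorescence signal differed from control wells by over 3 SD, either direction, in both duplicate plates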
TRPC4 spec – tests whether TRPC6 inhibitors also affect mouse TRPC4 | activity change, negative = inhibition, % at 10 µM | shares compounds with TRPC6 inhibitor | HEK293 TRPC4/mu-opioid, membrane potential fluorescence | hit rate 61% among 920;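 active means rise or fall in signal beyond 3 SD of buffer-only wells in both replicate plates, either sign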;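 further: integrated kinetic ratio of fluorescence range over baseline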
HEK293 MPD ctr 2-1 – parental HEK293 nonspecific activity of TRPC6 inhibitors, second screen; shares compounds with TRPC6 inhibitor; signal change vs control, % at 10 µM; AID 2779; parental HEK293 membrane potential dye fluorescence; maximal acetylcholine challenge after compound addition; hit rate 31% among 920;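 active means membrane potential signal moving either way by over 3 SD of the maximum-effect control, in both duplicate plates, meaning non-specific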
HEK293 MPD ctr-1 – counter-screen for TRPC6 inhibitors: effect in parental HEK293 cells. AID 2780. shares compounds with TRPC6 inhibitor. membrane potential signal change, % at 10 µM. parental HEK293 membrane potential dye fluorescence. hit rate 60% among 920;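 active means membrane potential signal shifting up or down by more than 3 SD of buffer-only wells, on both duplicate plates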
HEK293 MPD ctr-2 – parental HEK293 nonspecific activity of TRPC6 modulators; shares compounds with TRPC6 inhibitor; hit rate 51% among 2,400; membrane potential dye fluorescence; AID 488924; membrane potential signal change, % at 10 µM;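 active means membrane potential signal moves up or down beyond 5 SD from buffer-only wells, on both duplicate plates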
HEK293 MPD ctr 2-2 – second counter-screen for TRPC6 modulators: effect in parental HEK293 cells; hit rate 14% among 2,400; shares compounds with TRPC6 inhibitor; inhibition, % at 10 µM; AID 488926; membrane potential dye fluorescence; after compound, maximal acetylcholine stimulation;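 active means membrane potential signal drops by more than 5 SD from the mean control signal, in both duplicate plates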;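 further: plate controls were acetylcholine ECmax control wells for no effect and buffer only wells for full effect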
TRPC4/MOR mod – mouse TRPC4 off-target activity of TRPC6 modulators. shares compounds with TRPC6 inhibitor. AID 488927. percent change from control (negative = decrease, positive = increase), % at 10 µM. hit rate 69% among 2,400. HEK293 TRPC4/mu-opioid, membrane potential fluorescence;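 active means membrane potential signal moved up or down beyond 5 SD of buffer control wells, in both duplicate plates, actives on both sides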;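 further: plate controls were assay buffer wells for no effect and DAMGO maximal-effect wells for full effect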
TRPC4/MOR inh 2 – mouse TRPC4 off-target activity of TRPC6 modulators, second screen. shares compounds with TRPC6 inhibitor. HEK293 TRPC4/mu-opioid, membrane potential dye fluorescence; stimulated with maximal-effect DAMGO. inhibition, % at 10 µM. hit rate 55% among 2,400;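 active means drop in membrane potential signal beyond 5 SD of the control wells in both duplicate plates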;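 further: TRPC4 counter screen for TRPC6 hits run under conditions tuned for TRPC6 not TRPC4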
TRPC6 inh conf – mouse TRPC6 inhibitor confirmation | hit rate 43% among 3,300 | inhibition, % at 10 µM | HEK293-TRPC6, membrane potential dye, ACh-evoked depolarization | shares compounds with TRPC6 inhibitor;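 active means fluorescence ratio falls more than 5 SD below the full-stimulation control mean, in both duplicate runs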;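 further: integrated fluorescence ratio of peak minus minimum over baseline after agonist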
TRPC6 act conf – mouse TRPC6 activator confirmation | shares compounds with TRPC6 inhibitor | HEK293-TRPC6 membrane potential dye fluorescence, FDSS | activation, % at 10 µM | hit rate 11% among 2,800 | AID 488961;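 active means ratio signal rise beyond 5 SD above unstimulated control wells' mean, seen in both duplicate runs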;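 further: plate controls were buffer EC0 wells for no effect and acetylcholine ECmax response for full effect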
* marks the source's active call; other numbers are inactive results; i = inactive; x = no result shown; ! = not active in a repeat.

SMILES	TRPC4 block	TRPC4 potent	TRPC6 act	TRPC4 agonist	TRPC6 inhibitor	HEK293 MPD ctr-2	HEK293 MPD ctr 2-2	TRPC4/MOR mod	TRPC4/MOR inh 2	TRPC6 inh conf	TRPC6 act conf	others
Cc1cccn2c(=O)c3cc(C(=O)NC(C)C)c(=N)n(Cc4ccncc4)c3nc12	i	i	i	i	-7.6*	x	x	x	x	76%*	i	TRPC4 sel inh 2=72%*;TRPC4 spec=-19%*;HEK293 MPD ctr 2-1=-16%*;HEK293 MPD ctr-1=-304%*
CN1CCC(OC(c2ccccc2)c2ccccc2)CC1	i	i	i	i	-6.6*	x	x	x	x	66%*	x	TRPC4 sel inh 2=i;TRPC4 spec=8.7%*;HEK293 MPD ctr 2-1=-5.0%*;HEK293 MPD ctr-1=11%*
O=C(COc1ccccc1)NC1CCCCCCC1	i	39*	i	i	-6*	102%*	i	77%*	i	i	x
CCCCC(=O)NC(c1ccccc1)c1ccc2cccnc2c1O (stereo not given)	i	i	i	i	i	x	x	x	x	x	x
CN(C)CCCN(C(=O)c1ccco1)c1nc(-c2ccc(Cl)cc2)cs1	-6*	i	i	i	-7.3*	x	x	x	x	i	i	TRPC4 sel inh 2=12%*;TRPC4 spec=i;HEK293 MPD ctr 2-1=i;HEK293 MPD ctr-1=-152%*
O=C(CCc1ccccc1)N=C1SC2CS(=O)(=O)CC2N1c1ccccc1 (stereo not given)	i	i	i	i	i	x	x	x	x	x	x
Cc1ccc(Nc2c(-c3ccc(N(C)C)cc3)nc3ncccn23)cc1	i	i	i	i	i	x	x	x	x	x	x
CN(C)CCOC1c2ccccc2CSc2ccccc21 (stereo not given)	i	i	i	i	-7.8*	x	x	x	x	53%*	x	TRPC4 sel inh 2=i;TRPC4 spec=5.7%*;HEK293 MPD ctr 2-1=40%*;HEK293 MPD ctr-1=6.8%*
CC(C)CC(=O)NNC(=O)C(C)C	i	i	i	i	i	x	x	x	x	x	x
CCN(CC)CCCn1c2c(c(SCC(=O)Nc3cccc4ccccc34)nc1=O)CCC2	i	i	i	i	i	x	x	x	x	x	x
CCCCOc1ccc(Br)cc1/C(C)=N/NC1=NCCN1	i	i	i	i	-7.3*	x	x	x	x	i	i	TRPC4 sel inh 2=27%*;TRPC4 spec=15%*;HEK293 MPD ctr 2-1=233%*;HEK293 MPD ctr-1=8.4%*
CCOc1ccc(-c2nnc(-c3ccccc3)n2-c2ccccc2)cc1	i	i	i	i	i	x	x	x	x	x	x
CCOc1ccc(NC(=O)C(NC(=O)C2CCC(C)CC2)C(C)C)cc1 (stereo not given)	i	i	i	i	-5.7*	i	i	i	i	i	i
CCOC(=O)c1ccc(CNC(=O)C2CCC(=O)N(CCc3ccccc3)C2)o1 (stereo not given)	i	i	i	i	i	x	x	x	x	x	x
COc1cc(OC)cc(C(=O)N2CCC(n3c(C)nc4cc(F)ccc43)CC2)c1	i	i	20*	i	i	i	i	i	i	x	163%*
CCOC(=O)c1c(N)c2cc([N+](=O)[O-])ccc2n1C	i	i	i	i	i	x	x	x	x	x	x
CCOc1ccc(NC(=O)CC2C(=O)N(CC)C(=S)N2CCN2CCOCC2)cc1 (stereo not given)	i	i	i	i	i	x	x	x	x	x	x
Brc1ccc(-c2nc3ncccn3c2NC2CCCCC2)o1	i	i	i	i	-5*	116%*	i	22%*	36%*	i	i
CCOC(=O)c1c(CN2CCN(C)CC2)n(C)c2cc(Br)c(OC)cc12	i	i	i	i	-5.5*	-113%*	i	-22%*	72%*	44%*	i
COC(=O)CCC(=O)OC1(C)C(=O)C=C2C=C(C3CC3)N(CCc3c[nH]c4ccccc34)C=C2C1=O (stereo not given)	i	i	i	i	-7.2*	x	x	x	x	i	i	TRPC4 sel inh 2=i;TRPC4 spec=i;HEK293 MPD ctr 2-1=i;HEK293 MPD ctr-1=i
CN(C)CCCN1c2ccccc2Sc2ccc(Cl)cc21	i	i	i	i	-5.6*!	i	i	7.5%*	78%*	60%*	i
Cc1[nH]n(-c2ccccc2)c(=O)c1/C=N/NC(=O)c1ccc(O)cc1O	i	i	i	i	i	x	x	x	x	x	x
Cc1c(CCCN)c2ccccc2n1Cc1ccccc1	i	i	i	i	-7.3*	x	x	x	x	i	i	TRPC4 sel inh 2=55%*;TRPC4 spec=i;HEK293 MPD ctr 2-1=i;HEK293 MPD ctr-1=-196%*
COc1ccc(CCn2c(=N)c(C(=O)NCC3CCCO3)cc3c(=O)n4ccccc4nc32)cc1 (stereo not given)	i	i	i	i	-5.8*	-82%*	i	-22%*	60%*	58%*	i
CC(=O)c1cccc(NC(=O)c2ccc(C(=O)Nc3cccc(C(C)=O)c3)nc2)c1	i	i	i	i	i	x	x	x	x	x	x
SMILES	TRPC4 block	TRPC4 potent	TRPC6 act	TRPC4 agonist	TRPC6 inhibitor	HEK293 MPD ctr-2	HEK293 MPD ctr 2-2	TRPC4/MOR mod	TRPC4/MOR inh 2	TRPC6 inh conf	TRPC6 act conf	others
CC(C)CCSc1nc(N)c(C#N)cc1C#N	i	i	i	i	i	x	x	x	x	x	x
CC1CCCN(Cc2c(O)ccc3c(=O)c(-c4nc5ccccc5s4)c(N)oc23)C1 (stereo not given)	i	i	i	i	-5.8*	i	i	i	48%*	i	i
N=c1c(C(=O)NCc2ccc(F)cc2)cc2c(=O)n3ccccc3nc2n1CC1CCCO1 (stereo not given)	i	i	i	i	-6.7*	i	i	-38%*	54%*	59%*	i
Cc1ccc(Cl)cc1N1CCN(CC(=O)Nc2ccc(CN3CCCCC3)cc2)CC1	i	i	i	i	-5.5*	152%*	i	19%*	76%*	44%*	x
COc1ccc(C2CC(c3ccccc3)=NN2C(=O)COC(=O)c2nc3nccc(C)n3n2)cc1 (stereo not given)	i	i	i	i	i	x	x	x	x	x	x
CN(NS(=O)(=O)c1ccccc1)c1nc2ccccc2nc1C(F)(F)F	i	i	i	i	i	x	x	x	x	x	x
